Source: ChEMBL document CHEMBL1165965, “Synthesis and structure-activity relationships of 1,2,3,4-tetrahydropyrido[2,3-b]pyrazines as potent and selective inhibitors of the anaplastic lymphoma kinase” (Bioorg Med Chem, 2010)

How the values were obtained:
[1] = molecular target: T1, Cytoplasmic tyrosine-protein kinase BMX (Homo sapiens) (UniProt P51813); experiment: Inhibition of BMX at 1 uM
T1 sequence (whole entry): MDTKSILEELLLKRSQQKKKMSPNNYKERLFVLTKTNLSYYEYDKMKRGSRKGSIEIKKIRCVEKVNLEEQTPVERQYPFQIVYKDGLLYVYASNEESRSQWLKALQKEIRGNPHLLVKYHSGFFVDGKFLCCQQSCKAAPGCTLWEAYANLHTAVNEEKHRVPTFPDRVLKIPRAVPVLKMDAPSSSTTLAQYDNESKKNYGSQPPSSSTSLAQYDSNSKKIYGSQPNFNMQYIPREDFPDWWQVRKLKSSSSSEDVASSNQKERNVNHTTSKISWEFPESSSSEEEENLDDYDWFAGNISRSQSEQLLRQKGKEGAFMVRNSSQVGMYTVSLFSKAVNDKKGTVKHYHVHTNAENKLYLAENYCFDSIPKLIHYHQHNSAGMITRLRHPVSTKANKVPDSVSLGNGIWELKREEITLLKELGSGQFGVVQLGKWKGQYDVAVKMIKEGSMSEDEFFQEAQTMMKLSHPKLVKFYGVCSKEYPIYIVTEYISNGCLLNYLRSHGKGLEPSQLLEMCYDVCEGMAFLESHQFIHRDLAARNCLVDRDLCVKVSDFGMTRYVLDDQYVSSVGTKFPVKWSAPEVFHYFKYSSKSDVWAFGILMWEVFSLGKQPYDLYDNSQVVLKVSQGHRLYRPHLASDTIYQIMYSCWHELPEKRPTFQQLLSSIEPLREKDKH
In short: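 Ambit KINOMEscan screen at a single concentration across a 250–400 kinase panel, recorded as percent inhibition. Selectivity was expressed as S(90), the fraction of kinases inhibited >90%.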

[2] = tested on: Tyrosine-protein kinase ABL1 (Homo sapiens), P00519 [F317L]; experiment: Inhibition of ABL1 F317L mutant at 1 uM
[3] = molecular target: T2, Muscle, skeletal receptor tyrosine-protein kinase (Homo sapiens) (UniProt O15146); experiment: Inhibition of MUSK at 1 uM
T2 sequence (whole entry): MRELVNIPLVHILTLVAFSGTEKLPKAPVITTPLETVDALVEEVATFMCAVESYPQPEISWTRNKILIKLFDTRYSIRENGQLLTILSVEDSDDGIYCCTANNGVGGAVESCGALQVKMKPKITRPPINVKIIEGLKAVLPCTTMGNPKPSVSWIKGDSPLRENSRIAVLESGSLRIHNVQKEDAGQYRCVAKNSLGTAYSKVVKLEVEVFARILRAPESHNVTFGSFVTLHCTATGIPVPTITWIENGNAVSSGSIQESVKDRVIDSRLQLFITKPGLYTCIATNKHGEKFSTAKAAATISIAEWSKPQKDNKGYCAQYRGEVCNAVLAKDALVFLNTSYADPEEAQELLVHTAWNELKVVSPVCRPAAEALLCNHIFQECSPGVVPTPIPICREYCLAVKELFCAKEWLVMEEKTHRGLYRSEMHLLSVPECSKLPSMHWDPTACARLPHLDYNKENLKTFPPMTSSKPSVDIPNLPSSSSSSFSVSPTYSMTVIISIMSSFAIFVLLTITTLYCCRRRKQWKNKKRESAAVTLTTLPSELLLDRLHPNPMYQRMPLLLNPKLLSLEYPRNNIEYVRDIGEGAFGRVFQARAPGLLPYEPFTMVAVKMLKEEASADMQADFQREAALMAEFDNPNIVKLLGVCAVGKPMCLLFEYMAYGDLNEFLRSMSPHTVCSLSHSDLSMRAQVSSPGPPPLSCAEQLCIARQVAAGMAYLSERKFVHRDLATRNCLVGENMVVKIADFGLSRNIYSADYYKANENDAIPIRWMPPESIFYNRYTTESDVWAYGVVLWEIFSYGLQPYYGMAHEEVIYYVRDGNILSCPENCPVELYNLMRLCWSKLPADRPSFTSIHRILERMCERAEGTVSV

[4] = molecular target: T3, Serine/threonine-protein kinase TBK1 (Homo sapiens) (UniProt Q9UHD2); experiment: Inhibition of TBK1 at 1 uM
T3 sequence (whole entry): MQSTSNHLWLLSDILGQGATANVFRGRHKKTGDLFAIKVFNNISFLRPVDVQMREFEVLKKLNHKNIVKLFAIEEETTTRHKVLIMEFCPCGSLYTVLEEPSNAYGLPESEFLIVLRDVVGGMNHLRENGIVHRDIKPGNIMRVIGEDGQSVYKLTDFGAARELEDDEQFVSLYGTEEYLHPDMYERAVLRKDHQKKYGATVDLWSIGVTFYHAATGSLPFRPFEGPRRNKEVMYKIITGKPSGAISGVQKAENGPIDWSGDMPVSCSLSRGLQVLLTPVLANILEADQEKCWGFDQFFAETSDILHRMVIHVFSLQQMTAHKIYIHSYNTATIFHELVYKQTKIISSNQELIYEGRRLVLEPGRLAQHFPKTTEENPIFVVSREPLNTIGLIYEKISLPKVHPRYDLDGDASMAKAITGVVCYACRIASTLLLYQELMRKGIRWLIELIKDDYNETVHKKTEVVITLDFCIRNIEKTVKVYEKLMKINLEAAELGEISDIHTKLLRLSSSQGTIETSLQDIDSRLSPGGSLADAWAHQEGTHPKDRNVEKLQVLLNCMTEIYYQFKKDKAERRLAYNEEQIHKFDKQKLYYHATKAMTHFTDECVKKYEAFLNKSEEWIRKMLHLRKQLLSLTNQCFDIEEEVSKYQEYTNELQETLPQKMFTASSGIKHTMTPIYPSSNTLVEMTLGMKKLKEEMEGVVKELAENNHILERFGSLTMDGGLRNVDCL

[5] = molecular target: T4, Serine/threonine-protein kinase 4 (Homo sapiens) (UniProt Q13043); experiment: Inhibition of MST1 at 1 uM
T4 sequence (whole entry): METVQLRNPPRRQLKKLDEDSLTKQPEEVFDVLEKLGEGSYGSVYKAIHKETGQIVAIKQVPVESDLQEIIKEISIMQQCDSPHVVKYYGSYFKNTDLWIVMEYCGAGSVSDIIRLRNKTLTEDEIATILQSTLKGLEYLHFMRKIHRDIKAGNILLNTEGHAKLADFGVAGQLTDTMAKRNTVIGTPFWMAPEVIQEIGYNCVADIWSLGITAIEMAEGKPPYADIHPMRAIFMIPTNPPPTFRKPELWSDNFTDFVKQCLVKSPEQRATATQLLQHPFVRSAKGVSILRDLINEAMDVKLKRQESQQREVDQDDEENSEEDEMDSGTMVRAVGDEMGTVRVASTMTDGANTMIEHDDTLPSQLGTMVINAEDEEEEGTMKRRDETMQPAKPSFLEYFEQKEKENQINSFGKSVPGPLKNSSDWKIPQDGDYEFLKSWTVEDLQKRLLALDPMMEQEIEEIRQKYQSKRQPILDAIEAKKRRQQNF

[6] = molecular target: Serine/threonine-protein kinase PAK 1 (Homo sapiens) (UniProt Q13153); experiment: Inhibition of PAK1 at 1 uM
[7] = molecular target: Citron Rho-interacting kinase (Homo sapiens) (UniProt O14578); experiment: Inhibition of CIT at 1 uM
Chain of Citron Rho-interacting kinase (Homo sapiens) (O14578 whole entry): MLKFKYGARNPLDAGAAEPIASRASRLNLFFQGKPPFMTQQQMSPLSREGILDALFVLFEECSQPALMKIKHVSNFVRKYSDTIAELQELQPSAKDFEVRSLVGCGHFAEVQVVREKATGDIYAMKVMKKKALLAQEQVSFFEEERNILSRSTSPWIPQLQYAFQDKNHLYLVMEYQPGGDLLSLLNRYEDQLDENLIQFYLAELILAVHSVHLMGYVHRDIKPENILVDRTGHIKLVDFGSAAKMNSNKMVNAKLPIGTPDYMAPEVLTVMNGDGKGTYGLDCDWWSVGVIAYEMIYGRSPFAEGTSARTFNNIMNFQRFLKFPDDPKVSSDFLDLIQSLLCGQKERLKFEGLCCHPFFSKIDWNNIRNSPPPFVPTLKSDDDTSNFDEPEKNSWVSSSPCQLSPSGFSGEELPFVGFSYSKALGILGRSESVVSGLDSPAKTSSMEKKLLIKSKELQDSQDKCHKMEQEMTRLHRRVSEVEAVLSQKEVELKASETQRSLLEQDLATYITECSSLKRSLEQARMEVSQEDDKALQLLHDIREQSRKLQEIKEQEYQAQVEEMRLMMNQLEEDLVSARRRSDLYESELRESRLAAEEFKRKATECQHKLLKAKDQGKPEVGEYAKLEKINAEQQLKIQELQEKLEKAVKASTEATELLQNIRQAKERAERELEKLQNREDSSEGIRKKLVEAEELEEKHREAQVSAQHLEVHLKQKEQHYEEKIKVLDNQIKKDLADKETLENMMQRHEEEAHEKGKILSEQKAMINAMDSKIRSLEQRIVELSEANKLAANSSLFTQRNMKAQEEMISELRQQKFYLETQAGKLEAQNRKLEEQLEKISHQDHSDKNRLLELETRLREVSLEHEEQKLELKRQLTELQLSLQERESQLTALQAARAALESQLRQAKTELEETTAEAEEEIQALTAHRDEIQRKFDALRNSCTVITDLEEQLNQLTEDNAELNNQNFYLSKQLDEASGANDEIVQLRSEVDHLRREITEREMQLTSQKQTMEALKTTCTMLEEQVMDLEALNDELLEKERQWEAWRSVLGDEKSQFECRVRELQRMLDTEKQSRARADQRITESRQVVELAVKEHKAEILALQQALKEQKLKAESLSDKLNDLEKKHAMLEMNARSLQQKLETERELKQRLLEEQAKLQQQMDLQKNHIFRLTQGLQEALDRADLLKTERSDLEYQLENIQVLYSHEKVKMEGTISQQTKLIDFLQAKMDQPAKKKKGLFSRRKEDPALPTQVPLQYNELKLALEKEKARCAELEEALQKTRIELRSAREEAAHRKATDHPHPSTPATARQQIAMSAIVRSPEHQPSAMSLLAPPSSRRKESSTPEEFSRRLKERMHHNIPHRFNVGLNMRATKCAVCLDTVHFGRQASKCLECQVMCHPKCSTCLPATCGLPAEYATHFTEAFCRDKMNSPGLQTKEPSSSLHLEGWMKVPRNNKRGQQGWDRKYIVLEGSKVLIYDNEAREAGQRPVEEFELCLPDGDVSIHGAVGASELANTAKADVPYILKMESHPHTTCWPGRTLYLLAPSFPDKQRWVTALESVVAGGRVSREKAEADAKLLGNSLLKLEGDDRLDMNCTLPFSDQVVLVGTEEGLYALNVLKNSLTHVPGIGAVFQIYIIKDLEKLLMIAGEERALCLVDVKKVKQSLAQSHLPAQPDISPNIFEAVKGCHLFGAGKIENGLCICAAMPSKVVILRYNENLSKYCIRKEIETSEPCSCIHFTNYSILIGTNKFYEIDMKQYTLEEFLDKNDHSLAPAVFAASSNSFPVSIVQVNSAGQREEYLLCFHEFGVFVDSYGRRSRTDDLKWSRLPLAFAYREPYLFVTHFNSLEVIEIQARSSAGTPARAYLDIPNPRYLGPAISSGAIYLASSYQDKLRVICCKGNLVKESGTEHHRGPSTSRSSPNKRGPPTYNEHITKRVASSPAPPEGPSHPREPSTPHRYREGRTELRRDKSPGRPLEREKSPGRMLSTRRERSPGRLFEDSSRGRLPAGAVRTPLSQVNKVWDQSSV

Chain of Tyrosine-protein kinase ABL1 (Homo sapiens), P00519 [F317L] (P00519 whole entry F317L): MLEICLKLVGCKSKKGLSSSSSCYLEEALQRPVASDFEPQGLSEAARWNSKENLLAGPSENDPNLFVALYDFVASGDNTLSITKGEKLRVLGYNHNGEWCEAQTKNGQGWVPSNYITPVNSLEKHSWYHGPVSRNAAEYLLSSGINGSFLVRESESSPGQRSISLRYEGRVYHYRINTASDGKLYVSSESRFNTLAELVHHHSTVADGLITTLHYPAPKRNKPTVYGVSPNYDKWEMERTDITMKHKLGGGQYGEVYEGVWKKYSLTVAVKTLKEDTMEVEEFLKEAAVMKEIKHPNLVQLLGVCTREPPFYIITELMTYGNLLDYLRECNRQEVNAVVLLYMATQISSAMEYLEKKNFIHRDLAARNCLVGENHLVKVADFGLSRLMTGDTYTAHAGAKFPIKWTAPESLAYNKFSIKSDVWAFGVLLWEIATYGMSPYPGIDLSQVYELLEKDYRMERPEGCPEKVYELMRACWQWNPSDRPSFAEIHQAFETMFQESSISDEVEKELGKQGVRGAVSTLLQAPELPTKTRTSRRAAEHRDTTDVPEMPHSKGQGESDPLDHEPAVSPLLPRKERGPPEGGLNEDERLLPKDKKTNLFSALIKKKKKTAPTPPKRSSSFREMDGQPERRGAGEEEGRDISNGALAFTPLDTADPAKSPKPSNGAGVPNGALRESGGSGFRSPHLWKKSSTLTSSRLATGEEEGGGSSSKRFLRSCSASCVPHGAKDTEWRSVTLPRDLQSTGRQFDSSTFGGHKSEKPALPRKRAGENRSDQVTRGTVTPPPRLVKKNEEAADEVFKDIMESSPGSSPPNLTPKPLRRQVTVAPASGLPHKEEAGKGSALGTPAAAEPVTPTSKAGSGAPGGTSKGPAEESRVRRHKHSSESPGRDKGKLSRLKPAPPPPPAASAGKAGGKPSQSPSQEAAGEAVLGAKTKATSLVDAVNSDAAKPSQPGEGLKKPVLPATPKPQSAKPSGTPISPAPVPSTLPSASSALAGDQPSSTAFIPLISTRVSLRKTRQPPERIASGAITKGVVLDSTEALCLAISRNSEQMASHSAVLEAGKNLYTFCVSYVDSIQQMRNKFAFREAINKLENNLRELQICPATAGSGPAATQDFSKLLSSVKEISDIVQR
Chain of Serine/threonine-protein kinase PAK 1 (Homo sapiens) (Q13153 whole entry): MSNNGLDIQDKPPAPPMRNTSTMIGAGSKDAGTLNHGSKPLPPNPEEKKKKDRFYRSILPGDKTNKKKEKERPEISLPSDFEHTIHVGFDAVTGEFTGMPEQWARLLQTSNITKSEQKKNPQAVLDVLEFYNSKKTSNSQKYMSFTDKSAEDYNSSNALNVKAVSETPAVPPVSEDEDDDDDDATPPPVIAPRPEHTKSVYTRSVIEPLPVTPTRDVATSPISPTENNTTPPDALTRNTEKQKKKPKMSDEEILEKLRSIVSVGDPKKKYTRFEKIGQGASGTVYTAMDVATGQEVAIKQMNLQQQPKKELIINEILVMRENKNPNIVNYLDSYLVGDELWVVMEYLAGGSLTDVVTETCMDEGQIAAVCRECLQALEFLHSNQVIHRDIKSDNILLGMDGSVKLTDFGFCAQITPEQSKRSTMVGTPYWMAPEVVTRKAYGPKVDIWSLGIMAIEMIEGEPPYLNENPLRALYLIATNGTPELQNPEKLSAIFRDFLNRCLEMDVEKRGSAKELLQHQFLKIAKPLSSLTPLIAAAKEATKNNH

Structure (SMILES) | inhibition [1] [%] | inhibition [2] [%] | inhibition [3] [%] | inhibition [4] [%] | inhibition [5] [%] | inhibition [6] [%] | inhibition [7] [%]
CN1CCN(c2ccc(-c3cnc4c(c3)N(Cc3cc(Cl)ccc3Cl)CCN4)cn2)CC1 | < 50 | < 50 | < 50 | < 50 | < 50 | < 50 | < 50
CN1CCN(c2ccc(-c3cnc4c(c3)N(Cc3cc(Cl)ccc3C(F)(F)F)CCN4)cn2)CC1 | < 50 | < 50 | < 50 | < 50 | < 50 | < 50 | < 50
CN1CCN(c2ccc(-c3cnc4c(c3)N(Cc3c(F)ccc(F)c3Cl)CCN4)cn2)CC1 | < 50 | 77 | < 50 | < 50 | < 50 | < 50 | < 50
O=C(c1ccc(-c2cnc3c(c2)N(Cc2cc(Cl)ccc2C(F)(F)F)CCN3)cc1)N1CCC(N2CCCC2)CC1 | < 50 |  | < 50 |  |  | < 50 | 
COC1CCN(C(=O)c2ccc(-c3cnc4c(c3)N(Cc3cc(Cl)ccc3C(F)(F)F)CCN4)cc2)CC1 | < 50 |  | < 50 |  |  | < 50 | 
FC(F)(F)c1ccc(Cl)cc1CN1CCNc2ncc(-c3ccnc(N4CCNCC4)c3)cc21 | < 50 | < 50 | < 50 | < 50 | 73 | < 50 | < 50
CN1CCN(c2ccc(-c3cnc4c(c3)N(Cc3cc(F)ccc3F)CCN4)cn2)CC1 | < 50 | < 50 | < 50 | < 50 | < 50 | < 50 | < 50
O=C(c1ccc(-c2cnc3c(c2)N(Cc2cc(Cl)ccc2C(F)(F)F)CCN3)cc1)N1CCCCC1 | < 50 |  | < 50 |  |  | < 50 | 
CC(=O)N1CCN(c2cc(-c3cnc4c(c3)N(Cc3cc(Cl)ccc3C(F)(F)F)CCN4)ccn2)CC1 | < 50 | < 50 | < 50 | < 50 | < 50 | < 50 | < 50
O=C(O)c1ccc(-c2cnc3c(c2)N(Cc2cc(Cl)ccc2C(F)(F)F)CCN3)cc1 | < 50 | < 50 | < 50 |  |  | < 50 | 
